Experimental data gathered from unrelated publications.
Protocols differ between the studies behind these lines.
Target: Homeodomain-interacting protein kinase 4 (HIPK4, Homo sapiens, UniProt Q8NE63)
Effect on: enzyme activity
Mode: inhibitor
Sequence (Q8NE63 1-616, as in one of the studies): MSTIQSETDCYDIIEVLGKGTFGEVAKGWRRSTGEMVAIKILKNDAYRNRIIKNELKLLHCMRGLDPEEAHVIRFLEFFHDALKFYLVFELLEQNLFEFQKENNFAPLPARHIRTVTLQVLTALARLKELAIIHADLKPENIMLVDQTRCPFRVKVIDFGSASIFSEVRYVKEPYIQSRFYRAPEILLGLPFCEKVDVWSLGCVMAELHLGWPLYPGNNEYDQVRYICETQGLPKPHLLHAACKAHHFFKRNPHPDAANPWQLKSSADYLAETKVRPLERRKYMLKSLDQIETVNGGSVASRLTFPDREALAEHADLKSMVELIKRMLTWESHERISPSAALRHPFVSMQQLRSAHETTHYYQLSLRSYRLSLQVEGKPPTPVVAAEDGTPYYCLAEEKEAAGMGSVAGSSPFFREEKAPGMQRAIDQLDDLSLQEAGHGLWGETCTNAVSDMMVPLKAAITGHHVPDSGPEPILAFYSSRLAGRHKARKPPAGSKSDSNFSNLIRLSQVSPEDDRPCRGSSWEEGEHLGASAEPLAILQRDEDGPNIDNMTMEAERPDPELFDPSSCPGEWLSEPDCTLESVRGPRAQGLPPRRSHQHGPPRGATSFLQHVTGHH

Compound	test	conditions	remaining activity
COc1cc(Cl)c(C(=O)N[C@@H](CN[C@H]2CC[C@@H](N)CC2)Cc2ccc(C#N)cc2)cc1-c1ccc(CN[C@H](C)c2ccc(C)cc2)o1		1 µM	90%
CC(C)(O)[C@H]1CC[C@H](Nc2ccc3ncc(-c4cccc(C(F)(F)F)c4)n3n2)CC1		1 µM	23.6%
Cc1sc(C(=O)NC2COC2)cc1-n1cc(NC(=O)Nc2c(F)cccc2Cl)cn1		10 µM	98.4%
CC(C)(C)c1nc(-c2cccc(NS(=O)(=O)c3c(F)cccc3F)c2F)c(-c2ccnc(N)n2)s1	radiometric	1 µM	37%
O=C(O)c1ccc2c(c1)nc(NCCc1ccccc1)c1ncncc12	radiometric	1 µM	29%
Cc1ccc(C(=O)Nc2ccc(CN3CCN(C)CC3)c(C(F)(F)F)c2)cc1C#Cc1cnc2cccnn12		23.5 nM	71%
O=C(O)c1ccc2c(c1)nc(NCc1ccccc1)c1ncncc12	radiometric	1 µM	63%
CC(C)(C)c1nc2c(s1)c1nc(N)ncc1c1ccc(NS(=O)(=O)c3c(F)cccc3F)c(F)c12	radiometric	1 µM	82%
O=C(Nc1cnn(-c2csc(C(=O)NC3COC3)c2)c1)Nc1ccccc1Cl		5 µM	100%
O=C(O)c1ccc2c(c1)nc(Nc1ccccc1)c1ccncc12	radiometric	1 µM	-2%
